Test results taken from ChEMBL document CHEMBL1148170, “Antiplatelet effects and vasorelaxing action of some constituents of Formosan plants” (1993).

How the values were obtained:
Platelet [1] = assay: Inhibition of collagen-induced platelet aggregation in rabbit platelet-rich plasma at 100 ug/mL after 3 mins by turbidimetric method; assay type: functional, Oryctolagus cuniculus; set-up: scale not given: the % may be the effect or the level left
Summary of the method: (§1)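 Preincubated with test agent or 0.5% DMSO (final, control) at 37° for 3 min, then ADP (20 μM), arachidonic acid (100 μM), collagen (10 μg/ml) or PAF (2 ng/ml) added. Stirred at 1200 rpm, turbidimetric aggregometry. Percent aggregation as mean ± SEM.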

Platelet [2] = assay: Inhibition of platelet activity factor-induced platelet aggregation in rabbit platelet-rich plasma at 100 ug/mL after 3 mins by turbidimetric method; assay type: functional, Oryctolagus cuniculus; set-up: scale not given: the % may be the effect or the level left; summary of the method: as §1
Platelet [3] = assay: Inhibition of arachidonic acid-induced platelet aggregation in rabbit platelet-rich plasma at 100 ug/mL after 3 mins by turbidimetric method; assay type: functional, Oryctolagus cuniculus; set-up: scale not given: the % may be the effect or the level left; summary of the method: as §1
Aorta [4] = assay: Inhibition of K(+)/Ca(2+)-induced Wistar rat thoracic aorta contraction at 100 ug/mL after 15 mins; assay type: functional
Summary of the method: (§2)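 Wistar rat thoracic aorta rings, about 5 mm, in Krebs solution at 37° gassed with 95% O2/5% CO2, under 1 g tension, equilibrated 90 min. Preincubated 15 min with compound or 0.1% DMSO (control), then stimulated with high K+ (80 mM) plus Ca2+ (1.9 mM) or norepinephrine 3 μM (phasic and tonic phases). Expressed as % of control contraction, mean ± SE, n = 3.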

Aorta [5] = assay: Inhibition of norepinephrine-induced Wistar rat thoracic aorta phasic contraction at 100 ug/mL after 15 mins; assay type: functional; summary of the method: as §2
Aorta [6] = assay: Inhibition of norepinephrine-induced Wistar rat thoracic aorta tonic contraction at 100 ug/mL after 15 mins; assay type: functional; summary of the method: as §2
Platelet [7] = assay: Inhibition of arachidonic acid-induced platelet aggregation in rabbit platelet-rich plasma at 50 ug/mL after 3 mins by turbidimetric method; assay type: functional, Oryctolagus cuniculus; set-up: scale not given: the % may be the effect or the level left
Summary of the method: (§3)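 Washed rabbit platelets from EDTA-anticoagulated platelet-rich plasma, 4.5 × 10^8/ml in Tyrode's solution with 0.35% BSA. Preincubated with compound or 0.5% DMSO (final) at 37° for 3 min, stirred at 1200 rpm. Arachidonic acid (100 µM) or collagen (10 µg/ml) then added. Turbidimetric read-out on a Lumi-aggregometer gives % aggregation as mean ± SEM.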

Platelet [8] = assay: Inhibition of collagen-induced platelet aggregation in rabbit platelet-rich plasma at 50 ug/mL after 3 mins by turbidimetric method; assay type: functional, Oryctolagus cuniculus; set-up: scale not given: the % may be the effect or the level left; summary of the method: as §3
Platelet [9] = assay: Inhibition of ADP-induced platelet aggregation in rabbit platelet-rich plasma at 50 ug/mL after 3 mins by turbidimetric method; assay type: functional, Oryctolagus cuniculus; set-up: scale not given: the % may be the effect or the level left
Summary of the method: as §1, with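 “Washed rabbit platelets from EDTA-anticoagulated platelet-rich plasma, 4.5 × 10^8/ml in Tyrode's solution with 0.35% BSA. Preincubated” for “Preincubated”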

Platelet [10] = assay: Inhibition of platelet activity factor-induced platelet aggregation in rabbit platelet-rich plasma at 50 ug/mL after 3 mins by turbidimetric method; assay type: functional, Oryctolagus cuniculus; set-up: scale not given: the % may be the effect or the level left
Summary of the method: as §1, with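 “Washed rabbit platelets from EDTA-anticoagulated platelet-rich plasma, 4.5 × 10^8/ml in Tyrode's solution with 0.35% BSA. Preincubated” for “Preincubated”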

Platelet [11] = assay: Inhibition of ADP-induced platelet aggregation in rabbit platelet-rich plasma at 100 ug/mL after 3 mins by turbidimetric method; assay type: functional, Oryctolagus cuniculus; set-up: scale not given: the % may be the effect or the level left
Summary of the method: as §1, with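 “Washed rabbit platelets from EDTA-anticoagulated platelet-rich plasma, 4.5 × 10^8/ml in Tyrode's solution with 0.35% BSA. Preincubated” for “Preincubated”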

Platelet [12] = assay: Inhibition of arachidonic acid-induced platelet aggregation in rabbit platelet-rich plasma at 25 ug/mL after 3 mins by turbidimetric method; assay type: functional, Oryctolagus cuniculus; set-up: scale not given: the % may be the effect or the level left
Summary of the method: as §1, with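 “Washed rabbit platelets from EDTA-anticoagulated platelet-rich plasma, 4.5 × 10^8/ml in Tyrode's solution with 0.35% BSA. Preincubated” for “Preincubated”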

Platelet [13] = assay: Inhibition of platelet activity factor-induced platelet aggregation in rabbit platelet-rich plasma at 25 ug/mL after 3 mins by turbidimetric method; assay type: functional, Oryctolagus cuniculus; set-up: scale not given: the % may be the effect or the level left
Summary of the method: as §1, with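 “Washed rabbit platelets from EDTA-anticoagulated platelet-rich plasma, 4.5 × 10^8/ml in Tyrode's solution with 0.35% BSA. Preincubated” for “Preincubated”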

Platelet [14] = assay: Inhibition of collagen-induced platelet aggregation in rabbit platelet-rich plasma at 25 ug/mL after 3 mins by turbidimetric method; assay type: functional, Oryctolagus cuniculus; set-up: scale not given: the % may be the effect or the level left
Summary of the method: as §1, with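 “Washed rabbit platelets from EDTA-anticoagulated platelet-rich plasma, 4.5 × 10^8/ml in Tyrode's solution with 0.35% BSA. Preincubated” for “Preincubated”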

Platelet [15] = assay: Inhibition of ADP-induced platelet aggregation in rabbit platelet-rich plasma at 25 ug/mL after 3 mins by turbidimetric method; assay type: functional, Oryctolagus cuniculus; set-up: scale not given: the % may be the effect or the level left
Summary of the method: as §1, with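 “Washed rabbit platelets from EDTA-anticoagulated platelet-rich plasma, 4.5 × 10^8/ml in Tyrode's solution with 0.35% BSA. Preincubated” for “Preincubated”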

Aorta [16] = assay: Inhibition of norepinephrine-induced Wistar rat thoracic aorta tonic contraction at 10 ug/mL after 15 mins; assay type: functional; set-up: scale not given: the % may be the effect or the level left
Summary of the method: (§4)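 Thoracic aorta rings (~5 mm) from Wistar rats of either sex (250–300 g) held in Krebs solution at 37° under 95% O2/5% CO2. Equilibrated 90 min at 1 g tension, then preincubated 15 min with compound or 0.1% DMSO. Contraction by norepinephrine (3 µM), phasic and tonic components, expressed as % of control contraction, mean ± SE, n = 3.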

Aorta [17] = assay: Inhibition of norepinephrine-induced Wistar rat thoracic aorta phasic contraction at 20 ug/mL after 15 mins; assay type: functional; set-up: scale not given: the % may be the effect or the level left; summary of the method: as §4
Aorta [18] = assay: Inhibition of norepinephrine-induced Wistar rat thoracic aorta tonic contraction at 20 ug/mL after 15 mins; assay type: functional; set-up: scale not given: the % may be the effect or the level left; summary of the method: as §4
Aorta [19] = assay: Inhibition of norepinephrine-induced Wistar rat thoracic aorta phasic contraction at 10 ug/mL after 15 mins; assay type: functional; set-up: scale not given: the % may be the effect or the level left; summary of the method: as §4
Aorta [20] = assay: Inhibition of norepinephrine-induced Wistar rat thoracic aorta tonic contraction at 50 ug/mL after 15 mins; assay type: functional; set-up: scale not given: the % may be the effect or the level left; summary of the method: as §4
Aorta [21] = assay: Inhibition of norepinephrine-induced Wistar rat thoracic aorta phasic contraction at 50 ug/mL after 15 mins; assay type: functional; set-up: scale not given: the % may be the effect or the level left; summary of the method: as §4
Platelet [22] = assay: Inhibition of collagen-induced platelet aggregation in rabbit platelet-rich plasma after 3 mins by turbidimetric method; assay type: functional; details: Oryctolagus cuniculus

## CC(=O)Oc1cc(OC(C)=O)c2c(=O)c(OC(C)=O)c(-c3ccc(OC(C)=O)c(OC(C)=O)c3)oc2c1
Platelet [1]
  Activity: 17.4%
Platelet [2]
  Activity: 89.2%
Platelet [3]
  Activity: 2.4%

## O=c1c(O[C@@H]2O[C@H](CO[C@@H]3OC[C@H](O)[C@H](O)[C@H]3O)[C@H](O)[C@H](O)[C@H]2O)c(-c2ccc(O)c(O)c2)oc2cc(O)cc(O)c12
Aorta [4]
  Contraction as % of control: 100%
Aorta [5]
  Contraction as % of control: 100%
Aorta [6]
  Contraction (% of control): 108.4%

## CC(=O)Oc1cc(OC(C)=O)c2c(=O)c(O[C@@H]3O[C@H](CO[C@@H]4OC[C@H](OC(C)=O)[C@H](OC(C)=O)[C@H]4OC(C)=O)[C@H](OC(C)=O)[C@H](OC(C)=O)[C@H]3OC(C)=O)c(-c3ccc(OC(C)=O)c(OC(C)=O)c3)oc2c1
Platelet [1]
  Activity: 38.5%
Platelet [2]
  Activity: 87.7%
Platelet [3]
  Activity: 78.3%

## COc1cc(OC(C)=O)c2c(=O)c(O[C@@H]3O[C@H](CO[C@@H]4O[C@@H](C)[C@H](O[C@@H]5O[C@@H](C)[C@H](OC(C)=O)[C@@H](OC(C)=O)[C@H]5OC(C)=O)[C@@H](OC(C)=O)[C@H]4OC(C)=O)[C@H](OC(C)=O)[C@H](OC(C)=O)[C@H]3OC(C)=O)c(-c3ccc(OC(C)=O)c(OC)c3)oc2c1
Platelet [1]
  Activity: 87.8%
Platelet [2]
  Activity: 90.8%
Platelet [3]
  Activity: 88.8%

## Cc1cc(O)c2c(c1)C(=O)c1cccc(O)c1C2=O [CHRYSOPHANOL]
Platelet [7]
  Activity: 90.6%
Platelet [8]
  Activity: 85.4%
Platelet [9]
  Activity: 82.6%
Platelet [10]
  Activity: 88.3%

## CC(=O)Oc1cc(OC(C)=O)c2c(c1)C(=O)c1cc(C)cc(OC(C)=O)c1C2=O [EMODIN TRIACETATE]
Platelet [11]
  Activity: 72.2%
Platelet [1]
  Activity: 89.6%
Platelet [2]
  Activity: 84.5%
Platelet [3]
  Activity: 82.5%

## Cc1cc(O)c2c(c1)C(=O)c1cc(O)cc(O)c1C2=O [EMODIN]
Platelet [12]
  Activity: 90.2%
Platelet [11]
  Activity: 65.1%
Platelet [7]
  Activity: 64.5%
Platelet [8]
  Activity: 83.3%
Platelet [1]
  Activity: 75.7%
Platelet [2]
  Activity: 76.4%
Platelet [3]
  Activity: 33.6%

## O=c1c(O[C@@H]2O[C@H](CO)[C@H](O)[C@H](O)[C@H]2O)c(-c2ccc(O)c(O)c2)oc2cc(O)cc(O)c12 [HYPEROSIDE]
Platelet [11]
  Activity: 71.4%
Aorta [4]
  Contraction as % of control: 120.9%
Platelet [1]
  Activity: 87.3%
Platelet [2]
  Activity: 93.8%
Aorta [5]
  Contraction as % of control: 100%
Platelet [3]
  Activity: 92.2%
Aorta [6]
  Contraction (% of control): 98.8%

## COc1ccc2c(c1)c(CC(=O)O)c(C)n2C(=O)c1ccc(Cl)cc1 [INDOMETHACIN]
Platelet [11]
  Activity: 69.5%
Platelet [1]
  Activity: 72.3%
Platelet [2]
  Activity: 89.4%
Platelet [3]
  Activity: 0%

## COc1cc(OC(C)=O)c2c(c1)C(=O)c1cc(C)cc(OC(C)=O)c1C2=O [PHYSCION DIACETATE]
Platelet [12]
  Activity: 90.3%
Platelet [13]
  Activity: 93.9%
Platelet [14]
  Activity: 89.4%
Platelet [15]
  Activity: 76.5%

## COc1cc(O)c2c(c1)C(=O)c1cc(C)cc(O)c1C2=O [PHYSCION]
Platelet [12]
  Activity: 89.6%
Platelet [13]
  Activity: 80.7%
Platelet [14]
  Activity: 86.8%
Platelet [15]
  Activity: 78.9%

## O=c1c(O)c(-c2ccc(O)c(O)c2)oc2cc(O)cc(O)c12 [QUERCETIN]
Aorta [16]
  Activity: 101.9%
Aorta [17]
  Activity: 44.9%
Aorta [18]
  Activity: 29.1%
Aorta [4]
  Contraction as % of control: 13.9%
Aorta [19]
  Activity: 105%
Aorta [20]
  Activity: 0%
Aorta [5]
  Contraction as % of control: 27%
Aorta [6]
  Contraction (% of control): 0%
Aorta [21]
  Activity: 15%

## COc1cc(OC(C)=O)c2c(=O)c(OC(C)=O)c(-c3ccc(OC(C)=O)c(OC)c3)oc2c1 [RHAMNAZIN TRIACETATE]
Platelet [1]
  Activity: 14.3%
Platelet [2]
  Activity: 84.5%
Platelet [22]
  Activity: Dose-dependent effect
Platelet [3]
  Activity: 10%

## COc1cc(OC(C)=O)c2c(=O)c(OC(C)=O)c(-c3ccc(OC(C)=O)c(OC(C)=O)c3)oc2c1 [RHAMNETIN TETRAACETATE]
Platelet [1]
  Activity: 0%
Platelet [2]
  Activity: 0%
Platelet [22]
  Activity: Dose-dependent effect
Platelet [3]
  Activity: 2.6%

## CC(=O)Oc1cc(OC(C)=O)c2c(=O)c(OC(C)=O)c(-c3ccc(O[C@@H]4O[C@H](CO[C@@H]5O[C@@H](C)[C@H](OC(C)=O)[C@@H](OC(C)=O)[C@H]5O[C@@H]5O[C@@H](C)[C@H](OC(C)=O)[C@@H](OC(C)=O)[C@H]5OC(C)=O)[C@H](OC(C)=O)[C@H](OC(C)=O)[C@H]4OC(C)=O)cc3)oc2c1 [RHAMNUSTRIOSIDE UNDECAAACETATE]
Platelet [1]
  Activity: 86.5%
Platelet [2]
  Activity: 89.9%
Platelet [3]
  Activity: 88.5%

## CC(=O)Oc1cc(OC(C)=O)c2c(=O)c(O[C@@H]3O[C@H](CO[C@@H]4O[C@@H](C)[C@H](OC(C)=O)[C@@H](OC(C)=O)[C@H]4OC(C)=O)[C@@H](OC(C)=O)[C@H](OC(C)=O)[C@H]3OC(C)=O)c(-c3ccc(OC(C)=O)c(OC(C)=O)c3)oc2c1 [RUTIN DECAACETATE]
Platelet [11]
  Activity: 72.4%
Platelet [1]
  Activity: 27.3%
Platelet [2]
  Activity: 88.7%
Platelet [3]
  Activity: 25.9%

## C[C@@H]1O[C@@H](OC[C@H]2O[C@@H](Oc3c(-c4ccc(O)c(O)c4)oc4cc(O)cc(O)c4c3=O)[C@H](O)[C@@H](O)[C@@H]2O)[C@H](O)[C@H](O)[C@H]1O [RUTIN]
Platelet [11]
  Activity: 75%
Aorta [4]
  Contraction as % of control: 112.9%
Platelet [1]
  Activity: 87%
Platelet [2]
  Activity: 91.1%
Aorta [5]
  Contraction as % of control: 103.8%
Platelet [3]
  Activity: 93.5%
Aorta [6]
  Contraction (% of control): 120.6%
